CHOP UPR activ – activators of apoptotic CHOP UPR arm, primary screen, cell-based, CHO-CHOP luciferase reporter, luminescence, uHTS; UPR activation; percent of tunicamycin response over DMSO baseline; activation, % at 10 µM; 330,000 tested, 0.34% active;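 active means at 10 µM dose, activation of 40% or more, normalized to positive control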;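 further: 100% = tunicamycin at 10 µg/mL and 0% = DMSO alone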
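Test system: CHO CHOP reporter cells. Input: 500 CHO-CHOP cells per well. Medium: F12 with 10% FBS. Technique: luciferase luminescence. Measure: percent activation relative to tunicamycin control. Dosing: 10 µM compound, 0.5% DMSO. Timing: 16-18 h cell attachment, then 6 h compound exposure, 37 °C.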
697 NFkB inh – inhibitors of PMA/ionomycin-induced NF-kB reporter, 697 cells, primary screen, B-cell NF-kB inhibitor project, cell-based, luminescence, uHTS; 697 B-cell NF-kB luciferase reporter, 16 h; inhibition, % at 4 µM; 330,000 tested, 0.33% active; in the data active means inhibition above about 35%
UPR XBP1 act – activators of adaptive XBP1 UPR arm, primary screen, cell-based, CHO-XBP1 luciferase reporter, luminescence, uHTS. activation, % at 20 µM. 330,000 tested, 0.33% active. AID 463104, 2010. IRE1-XBP1 UPR activation; percent of tunicamycin response, DMSO as zero;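 active means versus positive control, 20 µM dose yields 30% or more activation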;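 further: 100% = tunicamycin at 10 µg/mL and 0% = DMSO only wells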
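Material: CHO cell line with stable XBP1 luciferase reporter; buffer or medium: F12 medium containing 10% fetal bovine serum; compound: single point, 20 µM final compound, 1% DMSO; incubation: 6 h treatment, 37 °C; measured by: glow luminescence from Steady-Glo reagent; evaluation: activation, % of tunicamycin; control set: tunicamycin high, DMSO low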
Jurkat NFkB inh – inhibitors of induced NF-kB luciferase reporter, primary screen, TCR NF-kB activation inhibitor project, cell-based, luminescence, uHTS | AID 435003, 2010 | 330,000 tested, 0.53% active | inhibition, % at 4 µM | Jurkat, PMA/ionomycin-induced NF-kB luciferase reporter; in the data active means inhibition above about 50%
CHOP inh – inhibitors of CHOP promoter induction, primary screen, cell-based, unfolded protein response, luciferase reporter. CHO-K1 CHOP-promoter luciferase, tunicamycin-induced, 15-18 h. 220,000 tested, 3.8% active. inhibition, % at 10 µM;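 active means compounds that reduced the stress-induced luciferase reporter signal by more than about 70% of percent inhibition, limit read from the data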;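 further: 0% = tunicamycin plus vehicle and 100% = wells without tunicamycin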
Jurkat NFkB conf – PMA/ionomycin-induced NF-kB reporter inhibitors, Jurkat retest, confirmation, T-cell NF-kB inhibitor project, cell-based, luminescence, single concentration. shares compounds with Jurkat NFkB inh. Jurkat NF-kB luciferase, 16 h. inhibition, % at 4 µM. 2,700 tested, 27% active;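 active means inhibition reaching about 45% at 4 µM in either replicate, limit read from the data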;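 further: plate controls were PMA/ionomycin stimulated DMSO wells for no effect and unstimulated DMSO wells for full effect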
The depositor's hits bear a star. The sample as a whole holds a higher share of hits than the screen did.

Screening O=C(/C=C/Nc1ccc(F)c(Cl)c1)c1ccccc1 returned CHOP UPR activ 4.9, 697 NFkB inh -165.0, UPR XBP1 act 4.6, Jurkat NFkB inh -177.3 and Jurkat NFkB conf -29.5.
For Cc1cccc(N(C)S(=O)(=O)c2ccc(-c3cnc(C4CC4)o3)cc2)c1 the results were CHOP UPR activ 0.3, 697 NFkB inh -121.6, UPR XBP1 act 3.6, Jurkat NFkB inh 62.4* and Jurkat NFkB conf 54.0*.
`CC(C)(C)c1ccc(-c2ccc3c(c2)S(=O)(=O)c2ccccc2C3=O)cc1` gave CHOP UPR activ 1.7, 697 NFkB inh 4.3, UPR XBP1 act 1.2 and Jurkat NFkB inh -48.6.
Cc1cccc(CCNC(=O)CCc2nnc(CCc3ccccc3)o2)n1 was read as CHOP UPR activ 0.7, 697 NFkB inh -15.1, UPR XBP1 act 1.8, Jurkat NFkB inh -22.8 and CHOP inh -21.4.
CCOC(=O)CN1C(=O)Nc2ccc(Br)cc2C1c1ccccc1 (centres undefined) was read as CHOP UPR activ -1.0, 697 NFkB inh 8.8, UPR XBP1 act 1.6, Jurkat NFkB inh -0.7 and CHOP inh 28.2.
For C[n+]1c2n(c3ccccc31)N=C(c1cc(C(C)(C)C)c(O)c(C(C)(C)C)c1)CS2 the results were CHOP UPR activ 7.4, 697 NFkB inh -7.9, UPR XBP1 act 3.7, Jurkat NFkB inh 52.1*, CHOP inh 72.8* and Jurkat NFkB conf 2.8.
For CCCCC(=O)NC(c1ccc(C(C)C)cc1)c1ccc2cccnc2c1O (centres undefined) the results were CHOP UPR activ -0.8, 697 NFkB inh -28.7, UPR XBP1 act 2.4, Jurkat NFkB inh 60.7* and Jurkat NFkB conf 82.0*.
For COc1ccc([C@H]2CC(=O)C=C(c3ccc(OC)cc3OC)C2)cc1 the results were CHOP UPR activ 3.7, 697 NFkB inh -48.8, UPR XBP1 act 13.6, Jurkat NFkB inh 57.8* and Jurkat NFkB conf 48.1*.
`COc1ccc(OCC(=O)Nc2ccc(OC)c(S(=O)(=O)N3CCCCC3)c2)cc1` gave CHOP UPR activ 1.0, 697 NFkB inh -36.2, UPR XBP1 act 0.3, Jurkat NFkB inh 50.1* and Jurkat NFkB conf 19.3.
CC(C)Sc1n[nH]c2nc3c(c(=O)n12)C1(CCCC1)Cc1ccccc1-3 was read as CHOP inh 37.8.
Screening COc1cc2ccccc2cc1C(=O)NC1CCC(C)CC1 (centres undefined) returned CHOP UPR activ 4.3, 697 NFkB inh -59.2, UPR XBP1 act 2.6, Jurkat NFkB inh 94.7* and Jurkat NFkB conf -47.0.
Screening O=C(CNCc1ccccc1Cl)Nc1ccc2c(c1)OCCO2 returned CHOP UPR activ 0.8, 697 NFkB inh -49.9, UPR XBP1 act 0.8, Jurkat NFkB inh -89.7 and CHOP inh -9.3.
Screening COc1ccc(C(=O)Nc2ccc3[nH]c(-c4cccc(OC)c4)cc(=O)c3c2)cc1 returned CHOP UPR activ -0.8, 697 NFkB inh -18.7, UPR XBP1 act 3.1, Jurkat NFkB inh 85.4*, CHOP inh -30.2 and Jurkat NFkB conf 49.2*.
For O=C(COc1ccc2c(-c3ccccc3)cc(=O)oc2c1)Nc1cccnc1 the results were CHOP UPR activ 2.2, 697 NFkB inh -47.7, UPR XBP1 act -7.3, Jurkat NFkB inh 50.2* and Jurkat NFkB conf 48.5*.
Screening CCOC(=O)N1CCN(C(=S)Nc2ccc3nc(N4CCN(CC)CC4)cc(C)c3c2)CC1 returned CHOP UPR activ -0.2, 697 NFkB inh -15.8, UPR XBP1 act 0.3, Jurkat NFkB inh -6.3 and CHOP inh 17.7.
Screening O=C(COc1ccccc1Cl)Nc1ccc(Cl)cn1 returned CHOP UPR activ 2.1, 697 NFkB inh -51.7, UPR XBP1 act 2.5, Jurkat NFkB inh -153.4, CHOP inh 59.9 and Jurkat NFkB conf -99.2.
Screening OC(c1cc(-c2ccc(C(F)(F)F)cc2)nc(C(F)(F)F)c1)C1CCCCN1 (centres undefined) returned CHOP UPR activ 36.4, 697 NFkB inh -22.4, UPR XBP1 act 11.2, Jurkat NFkB inh 52.3*, CHOP inh 65.6 and Jurkat NFkB conf 17.9.
For O=C(Nc1ccccc1)C1Cc2ccccc2CN1C(=O)c1ccco1 (centres undefined) the results were CHOP UPR activ 4.4, 697 NFkB inh -226.0, UPR XBP1 act 2.4, Jurkat NFkB inh -150.0, CHOP inh 15.4 and Jurkat NFkB conf -105.9.
Screening COc1ccc2cc(C3CC(c4ccco4)=NN3C(=O)CCC(=O)O)c(Cl)nc2c1 (centres undefined) returned CHOP UPR activ -0.9, 697 NFkB inh 11.4, UPR XBP1 act -0.6, Jurkat NFkB inh 6.4 and CHOP inh -30.1.
For COc1ccc(OC)c(S(=O)(=O)N2CCCC(C(=O)NCc3cccnc3)C2)c1 (centres undefined) the results were CHOP UPR activ 1.5, 697 NFkB inh 8.9, UPR XBP1 act -0.9 and Jurkat NFkB inh 5.3.
`Cc1ccccc1C(=O)Nc1ccc(O)c2c(=O)cc(-c3ccccc3Cl)oc12` gave CHOP UPR activ 1.7, 697 NFkB inh 6.1, UPR XBP1 act -1.1, Jurkat NFkB inh 14.9 and CHOP inh 8.8.
`COc1cc2c(cc1OC)CN(C(=O)c1ccc3nc[nH]c3c1)CC2` gave CHOP UPR activ 0.5, 697 NFkB inh -4.2, UPR XBP1 act -2.4, Jurkat NFkB inh 60.8*, CHOP inh 0.7 and Jurkat NFkB conf 22.2.
`O=C(C1CC(=O)N(c2ccc3c(c2)OCCO3)C1)N1CCN(Cc2ccccc2F)CC1` (centres undefined) gave CHOP UPR activ 0.4, 697 NFkB inh 1.8, UPR XBP1 act 0.2 and Jurkat NFkB inh 4.0.
For Nc1cccc2nc3ccccc3cc12 the results were CHOP UPR activ -0.4, 697 NFkB inh 24.1, UPR XBP1 act -6.2, Jurkat NFkB inh 62.4* and Jurkat NFkB conf -3.9.
For O=C(CN1C(=O)NC2(CCOc3ccccc32)C1=O)NCCc1ccccc1 (centres undefined) the results were CHOP UPR activ 1.0, 697 NFkB inh -1.0, UPR XBP1 act -1.9, Jurkat NFkB inh 63.7* and Jurkat NFkB conf 13.6.
For CC(C)n1c(SCc2ccc(Cl)cc2)nc2c1c(=O)[nH]c(=O)n2C the results were CHOP UPR activ 2.7, 697 NFkB inh -21.7, UPR XBP1 act 8.1, Jurkat NFkB inh -5.0 and CHOP inh 43.1.
Screening CCc1ccccc1NC(=O)Cn1nnc(C(=O)NCc2cccs2)c1N returned CHOP UPR activ -0.6, 697 NFkB inh -13.3, UPR XBP1 act 5.2, Jurkat NFkB inh 51.1*, CHOP inh 16.6 and Jurkat NFkB conf 24.1.
`O=c1c2ccccc2oc2cc(NCCCN3CCOCC3)ccc12` gave CHOP UPR activ 1.5, 697 NFkB inh -218.6, UPR XBP1 act 2.4, Jurkat NFkB inh -184.0 and Jurkat NFkB conf -53.2.
For CC1=C(C(=O)Nc2ccccc2)C(c2cccs2)NC(=O)N1 (centres undefined) the results were CHOP UPR activ -0.4, 697 NFkB inh 6.8, UPR XBP1 act -6.2, Jurkat NFkB inh 6.3 and CHOP inh 9.2.
